Columns and labels:
Mus musculus [1] = assay: Distribution of Radioactivity in kidneys of CD-1 Mice by intravenous administration of compound after 1 hr expressed as dose/gram; assay type: ADME, organism-based, Kidney; conditions: in vivo
Summary of the method: (§1)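 Female CD-1 mice, 7 1/2 weeks old (25-29 g), fed and watered ad libitum. Agent given in physiological saline, pH adjusted to 7.4 and filtered, by lateral tail vein injection under ether anesthesia. Tissues collected at 5 min, 1 h, 4 h and 1 day. Injectate samples counted as standard; results as mean % injected dose/g with range.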

Rattus norvegicus [2] = assay: Distribution of Radioactivity in liver of Fisher 344 Rats by intravenous administration of compound after 1 hour expressed as dose/gram; assay type: ADME, organism-based; conditions: in vivo
Summary of the method: (§2)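 Female Fischer 344 rats, 10-12 weeks old (170-200 g), fed and watered ad libitum; four rats per time point. Each received ~6.3 μCi in 0.05 mL saline (pH 7.4, filtered), given by lateral tail vein under ether anesthesia. Tissues taken at 5 min, 1 h, 4 h and 1 day. Injectate standards used; values as mean % injected dose/g with range.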

Rattus norvegicus [3] = assay: Distribution of Radioactivity in small intestine of Fisher 344 Rats by intravenous administration of compound after 4 hour expressed as dose/gram; assay type: ADME, organism-based; conditions: in vivo
Summary of the method: (§3)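 Female Fischer 344 rats, 10-12 weeks old (170-200 g), food and water ad libitum; four rats per time point. About 6.3 μCi given in 0.05 mL saline (pH 7.4, filtered) by lateral tail vein under ether anesthesia. Tissues sampled at 5 min, 1 h, 4 h or 1 day. %ID/g computed from injectate standards; mean and range given.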

Mus musculus [4] = assay: Distribution of Radioactivity in lungs of CD-1 Mice by intravenous administration of compound after 1 hr expressed as dose/gram; assay type: ADME, organism-based, Lung; conditions: in vivo; summary of the method: as §1
Rattus norvegicus [5] = assay: Distribution of Radioactivity in pancreas of Fisher 344 Rats by intravenous administration of compound after 4 hour expressed as dose/gram; assay type: ADME, organism-based; conditions: in vivo; summary of the method: as §2
Mus musculus [6] = assay: Distribution of Radioactivity in blood of CD-1 Mice by intravenous administration of compound after 5 minutes expressed as dose/gram; assay type: ADME, organism-based; conditions: in vivo; summary of the method: as §1
Mus musculus [7] = assay: Distribution of Radioactivity in spleen of CD-1 Mice by intravenous administration of compound after 5 minutes expressed as dose/gram; assay type: ADME, organism-based; conditions: in vivo
Summary of the method: (§4)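 Female CD-1 mice, 7 1/2 weeks old (25-29 g), fed and watered ad libitum. Radiotracer in physiological saline, pH 7.4, filtered, injected via lateral tail vein under ether anesthesia. Tissues taken at 5 min, 1 h, 4 h or 1 day. Percent injected dose per gram calculated against assayed samples of the injected solution; mean with range reported.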

Rattus norvegicus [8] = assay: Distribution of Radioactivity in stomach of Fisher 344 Rats by intravenous administration of compound after 5 minutes expressed as dose/gram; assay type: ADME, organism-based; conditions: in vivo; summary of the method: as §3
Mus musculus [9] = assay: Distribution of Radioactivity in thymus of CD-1 Mice by intravenous administration of compound after 1 day expressed as dose/gram; assay type: ADME, organism-based; conditions: in vivo, 24 h; summary of the method: as §4
Mus musculus [10] = assay: Distribution of Radioactivity in adrenals of CD-1 Mice by intravenous administration of compound after 1 hr expressed as dose/gram; assay type: ADME, organism-based, Adrenal gland; conditions: in vivo; summary of the method: as §1
Rattus norvegicus [11] = assay: Distribution of Radioactivity in kidneys of Fisher 344 Rats by intravenous administration of compound after 4 hour expressed as dose/gram; assay type: ADME, organism-based, Kidney; conditions: in vivo; summary of the method: as §2
Mus musculus [12] = assay: Distribution of Radioactivity in thymus of CD-1 Mice by intravenous administration of compound after 5 minutes expressed as dose/gram; assay type: ADME, organism-based; conditions: in vivo; summary of the method: as §4
Rattus norvegicus [13] = assay: Distribution of Radioactivity in thymus of Fisher 344 Rats by intravenous administration of compound after 5 minutes expressed as dose/gram; assay type: ADME, organism-based; conditions: in vivo; summary of the method: as §3
Mus musculus [14] = assay: Distribution of Radioactivity in kidneys of CD-1 Mice by intravenous administration of compound after 5 minutes expressed as dose/gram; assay type: ADME, organism-based, Kidney; conditions: in vivo; summary of the method: as §1
Rattus norvegicus [15] = assay: Distribution of Radioactivity in adrenals of Fisher 344 Rats by intravenous administration of compound after 1 day expressed as dose/gram; assay type: ADME, organism-based, Adrenal gland; conditions: in vivo, 24 h; summary of the method: as §2
Rattus norvegicus [16] = assay: Distribution of Radioactivity in blood of Fisher 344 Rats by intravenous administration of compound after 1 hour expressed as dose/gram; assay type: ADME, organism-based; conditions: in vivo; summary of the method: as §2
Rattus norvegicus [17] = assay: Distribution of Radioactivity in lungs of Fisher 344 Rats by intravenous administration of compound after 5 minutes expressed as dose/gram; assay type: ADME, organism-based, Lung; conditions: in vivo; summary of the method: as §2
Mus musculus [18] = assay: Distribution of Radioactivity in pancreas of CD-1 Mice by intravenous administration of compound after 5 minutes expressed as dose/gram; assay type: ADME, organism-based; conditions: in vivo; summary of the method: as §1
Mus musculus [19] = assay: Distribution of Radioactivity in kidneys of CD-1 Mice by intravenous administration of compound after 1 day expressed as dose/gram; assay type: ADME, organism-based, Kidney; conditions: in vivo, 24 h; summary of the method: as §1
Mus musculus [20] = assay: Distribution of Radioactivity in thymus of CD-1 Mice by intravenous administration of compound after 4 hr expressed as dose/gram; assay type: ADME, organism-based; conditions: in vivo; summary of the method: as §4
Rattus norvegicus [21] = assay: Distribution of Radioactivity in stomach of Fisher 344 Rats by intravenous administration of compound after 1 day expressed as dose/gram; assay type: ADME, organism-based; conditions: in vivo, 24 h; summary of the method: as §3
Mus musculus [22] = assay: Distribution of Radioactivity in stomach of CD-1 Mice by intravenous administration of compound after 1 day expressed as dose/gram; assay type: ADME, organism-based; conditions: in vivo, 24 h; summary of the method: as §4
Mus musculus [23] = assay: Distribution of Radioactivity in adrenals of CD-1 Mice by intravenous administration of compound after 1 day expressed as dose/gram; assay type: ADME, organism-based, Adrenal gland; conditions: in vivo, 24 h; summary of the method: as §1
Rattus norvegicus [24] = assay: Distribution of Radioactivity in kidneys of Fisher 344 Rats by intravenous administration of compound after 1 day expressed as dose/gram; assay type: ADME, organism-based, Kidney; conditions: in vivo, 24 h; summary of the method: as §2
Rattus norvegicus [25] = assay: Distribution of Radioactivity in spleen of Fisher 344 Rats by intravenous administration of compound after 5 minutes expressed as dose/gram; assay type: ADME, organism-based; conditions: in vivo; summary of the method: as §3
Mus musculus [26] = assay: Distribution of Radioactivity in spleen of CD-1 Mice by intravenous administration of compound after 4 hr expressed as dose/gram; assay type: ADME, organism-based; conditions: in vivo; summary of the method: as §4
Rattus norvegicus [27] = assay: Distribution of Radioactivity in liver of Fisher 344 Rats by intravenous administration of compound after 1 day expressed as dose/gram; assay type: ADME, organism-based; conditions: in vivo, 24 h; summary of the method: as §2
Rattus norvegicus [28] = assay: Distribution of Radioactivity in adrenals of Fisher 344 Rats by intravenous administration of compound after 4 hour expressed as dose/gram; assay type: ADME, organism-based, Adrenal gland; conditions: in vivo; summary of the method: as §2
Rattus norvegicus [29] = assay: Distribution of Radioactivity in stomach of Fisher 344 Rats by intravenous administration of compound after 1 hour expressed as dose/gram; assay type: ADME, organism-based; conditions: in vivo; summary of the method: as §3
Rattus norvegicus [30] = assay: Distribution of Radioactivity in small intestine of Fisher 344 Rats by intravenous administration of compound after 1 hour expressed as dose/gram; assay type: ADME, organism-based; conditions: in vivo; summary of the method: as §3
Mus musculus [31] = assay: Distribution of Radioactivity in pancreas of CD-1 Mice by intravenous administration of compound after 1 day expressed as dose/gram; assay type: ADME, organism-based; conditions: in vivo, 24 h; summary of the method: as §1
Rattus norvegicus [32] = assay: Distribution of Radioactivity in pancreas of Fisher 344 Rats by intravenous administration of compound after 5 minutes expressed as dose/gram; assay type: ADME, organism-based; conditions: in vivo; summary of the method: as §2
Rattus norvegicus [33] = assay: Distribution of Radioactivity in blood of Fisher 344 Rats by intravenous administration of compound after 1 day expressed as dose/gram; assay type: ADME, organism-based; conditions: in vivo, 24 h; summary of the method: as §2
Rattus norvegicus [34] = assay: Distribution of Radioactivity in pancreas of Fisher 344 Rats by intravenous administration of compound after 1 hour expressed as dose/gram; assay type: ADME, organism-based; conditions: in vivo; summary of the method: as §2
Mus musculus [35] = assay: Distribution of Radioactivity in lungs of CD-1 Mice by intravenous administration of compound after 1 day expressed as dose/gram; assay type: ADME, organism-based, Lung; conditions: in vivo, 24 h; summary of the method: as §1
Mus musculus [36] = assay: Distribution of Radioactivity in spleen of CD-1 Mice by intravenous administration of compound after 1 hr expressed as dose/gram; assay type: ADME, organism-based; conditions: in vivo; summary of the method: as §4
Rattus norvegicus [37] = assay: Distribution of Radioactivity in lungs of Fisher 344 Rats by intravenous administration of compound after 4 hour expressed as dose/gram; assay type: ADME, organism-based, Lung; conditions: in vivo; summary of the method: as §2
Rattus norvegicus [38] = assay: Distribution of Radioactivity in liver of Fisher 344 Rats by intravenous administration of compound after 5 minutes expressed as dose/gram; assay type: ADME, organism-based; conditions: in vivo; summary of the method: as §2
Rattus norvegicus [39] = assay: Distribution of Radioactivity in spleen of Fisher 344 Rats by intravenous administration of compound after 4 hour expressed as dose/gram; assay type: ADME, organism-based; conditions: in vivo; summary of the method: as §3
Mus musculus [40] = assay: Distribution of Radioactivity in lungs of CD-1 Mice by intravenous administration of compound after 5 minutes expressed as dose/gram; assay type: ADME, organism-based, Lung; conditions: in vivo; summary of the method: as §1

## beta-[103,106Ru]Ruthenocenylalanine
Mus musculus [1]
  Injected: 4.59%
Rattus norvegicus [2]
  Injected: 1.27%
Rattus norvegicus [3]
  Injected: 0.218%
Mus musculus [4]
  Injected: 1.015%
Rattus norvegicus [5]
  Injected: 0.044%
Mus musculus [6]
  Injected: 6.768%
Mus musculus [7]
  Injected: 1.348%
Rattus norvegicus [8]
  Injected: 0.243%
Mus musculus [9]
  Injected: 0.138%
Mus musculus [10]
  Injected: 1.054%
Rattus norvegicus [11]
  Injected: 1.148%
Mus musculus [12]
  Injected: 2.579%
Rattus norvegicus [13]
  Injected: 0.335%
Mus musculus [14]
  Injected: 15.745%
Rattus norvegicus [15]
  Injected: 0.044%
Rattus norvegicus [16]
  Injected: 0.698%
Rattus norvegicus [17]
  Injected: 1.123%
Mus musculus [18]
  Injected: 1.749%
Mus musculus [19]
  Injected: 0.871%
Mus musculus [20]
  Injected: 0.195%
Rattus norvegicus [21]
  Injected: 0.023%
Mus musculus [22]
  Injected: 0.032%
Mus musculus [23]
  Injected: 0.556%
Rattus norvegicus [24]
  Injected: 1.128%
Rattus norvegicus [25]
  Injected: 0.355%
Mus musculus [26]
  Injected: 0.206%
Rattus norvegicus [27]
  Injected: 0.15%
Rattus norvegicus [28]
  Injected: 0.047%
Rattus norvegicus [29]
  Injected: 0.081%
Rattus norvegicus [30]
  Injected: 1.421%
Mus musculus [31]
  Injected: 0.067%
Rattus norvegicus [32]
  Injected: 0.361%
Rattus norvegicus [33]
  Injected: 0.051%
Rattus norvegicus [34]
  Injected: 0.299%
Mus musculus [35]
  Injected: 0.252%
Mus musculus [36]
  Injected: 0.384%
Rattus norvegicus [37]
  Injected: 0.124%
Rattus norvegicus [38]
  Injected: 2.844%
Rattus norvegicus [39]
  Injected: 0.062%
Mus musculus [40]
  Injected: 3.603%

Source: ChEMBL document CHEMBL1122792, “Synthesis and biological evaluation of radiolabeled beta-ruthenocenylalanine” (J Med Chem, 1984)
